# Active and inactive are the calls of the source. The rule behind the calls is not given here.
# Key:
# P2Y purinoceptor 1 [1] = biological target: P2Y purinoceptor 1 (Homo sapiens, UniProt P47900); assay: Agonist activity at human GFP-tagged P2Y1R transfected in human 1321N1 cells assessed as induction of intracellular calcium mobilization by fluorescence assay; type: functional, cell-based
# P2Y purinoceptor 1 [2] = biological target: P2Y purinoceptor 1 (Rattus norvegicus, UniProt P49651); assay: Agonist activity at rat brain P2Y1R transfected in HEK293 cells assessed as induction of intracellular calcium mobilization by fluorescence assay; type: functional, cell-based
# PC-12 [3] = assay: Antioxidant activity in rat PC12 cells assessed as inhibition of Fe2+-induced ROS production after 1 hr by DCFH-DA staining-based fluorometric analysis; type: functional, cell-based
# Outline: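 PC12 cells grown in DMEM, seeded 24 h. Loaded with DCFH-DA (ethanol stock diluted 100-fold in PBS) for 20 min, then probe removed. Nucleotides added at final 0.2–200 μM, and oxidation started with FeSO4 at final 0.16 μM. Fluorescence at 485/530 nm read during 1 h at 37 °C. […] Mean ± SD of two experiments.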
# [4] = Antioxidant activity assessed as free radical scavenging activity after 7 mins by ABTS radical cation decolorization assay; type: functional
# Outline: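 ABTS•+ is made from 7 mM ABTS and 2.45 mM persulfate (final), left in the dark at RT for 12–16 h, then diluted in water pH 7.4 to A734 0.80. It is mixed with compound or Trolox standard (final 0–60 μM), and A734 is read at exactly 7 min. Percent inhibition is plotted against concentration, with solvent blanks. Each run is done at least three times, in triplicate.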
# [5] = Antioxidant activity assessed as inhibiton of Fe2+-induced Fenton reaction-mediated hydroxyl radical formation from H2O2 measured for 150 secs by ESR analysis in presence of DMPO; type: functional
# Outline: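 Spin-trap ESR run at room temperature, final volume 100 μL. 5–500 μM compound is combined with ammonium iron(II) sulfate (1 mM stock) and Tris pH 7.4. After 30 s mixing, DMPO (100 mM stock) and H2O2 (100 mM stock) are added, with final pH 7.2–7.4. Spectrum is recorded 150 s after H2O2 at 9.76 GHz, 6.35 mW. Mean ± SD of three experiments.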
# PC-12 [6] = assay: Antioxidant activity in rat PC12 cells assessed as inhibition of Fe2+-induced ROS production at 100 uM after 1 hr by DCFH-DA staining-based fluorometric analysis relative to control; type: functional; conditions: PC-12, 1 h
# Outline: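 PC12 cells in DMEM were seeded 24 h, loaded 20 min with diluted DCFH-DA and washed. Nucleotides were then added at 0.2−200 μM final. Oxidation was started with FeSO4 at 0.16 μM final and plates were incubated 1 h at 37 °C. DCF fluorescence was read at 485/530 nm, and percent inhibition of ROS was taken against untreated oxidized control.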
# P2Y purinoceptor 11 = biological target: T1, P2Y purinoceptor 11 (Homo sapiens, UniProt Q96G91); assay: Agonist activity at human GFP-tagged P2Y11R transfected in human 1321N1 cells assessed as induction of intracellular calcium mobilization by fluorescence assay; type: functional, cell-based
# T1 sequence (Q96G91 whole entry): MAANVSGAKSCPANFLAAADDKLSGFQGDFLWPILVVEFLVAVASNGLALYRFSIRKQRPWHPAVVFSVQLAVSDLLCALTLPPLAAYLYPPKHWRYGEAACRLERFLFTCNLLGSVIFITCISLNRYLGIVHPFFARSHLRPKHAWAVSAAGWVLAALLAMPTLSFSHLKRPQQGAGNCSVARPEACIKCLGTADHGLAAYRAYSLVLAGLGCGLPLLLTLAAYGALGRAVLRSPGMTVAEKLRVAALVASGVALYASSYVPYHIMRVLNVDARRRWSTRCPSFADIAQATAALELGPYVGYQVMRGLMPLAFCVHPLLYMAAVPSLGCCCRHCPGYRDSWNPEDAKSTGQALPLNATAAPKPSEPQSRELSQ
# [7] = Metabolic stability in human serum assessed as compound remaining at 0.1 mg after 6 hrs by HPLC analysis; type: ADME, cell-free; conditions: read-out: Stability
# Outline: (§1)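 0.1 mg compound in water was mixed with human blood serum and RPMI-1640 medium (1:3 serum:medium) and incubated at 37 °C for 0−24 h. Remaining intact nucleotide was quantified from the change in its HPLC peak integration over time.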
# [8] = Neuroprotective activity in rat primary cortical neurons assessed as decrease in FeSO4-induced oxidative stress measured cell viability after 24 hrs by MTT assay; type: functional, cell-based; conditions: Cerebral cortex neuron
# Outline: (§2)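 Cortical neurons came from 1-day-old rat brain, were trypsin-dissociated and plated on polyornithine. They were grown in serum-free DMEM/F12 with B-27, then Ara-C treated for 48 h. Cells were treated with 0.01−5 μM nucleotide before FeSO4 (3 μM final) for 24 h. MTT 1 mg/mL was applied for 2 h at 37 °C, formazan dissolved in DMSO, absorbance read at 550 nm. Viability was expressed relative to vehicle control, mean ± SD of three independent experiments in triplicate.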
# Homo sapiens = species on record: Homo sapiens; assay: Selectivity ratio of EC50 for human GFP-tagged P2Y11R to EC50 for human GFP-tagged P2Y1R
# Outline: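 1321N1 astrocytoma cells stably expressing human P2Y1-GFP or P2Y11-GFP were loaded with 2 μM fura-2 AM plus 0.02% pluronic acid in HEPES-buffered saline pH 7.4 for 30 min at 37 °C. They were then superfused at 37 °C with graded agonist concentrations. [Ca2+]i was read as the F340/F380 ratio (510 nm emission) in GFP-positive cells, at least 40 cells per point. EC50 came from concentration–response curves, n = 3.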
# [9] = Half life in human serum at 0.1 mg after 6 hrs by HPLC analysis; type: ADME, cell-free; outline: as §1
# [10] = Neuroprotective activity in rat primary cortical neurons assessed as decrease in FeSO4-induced oxidative stress measured cell vitality at 1 uM after 24 hrs by MTT assay relative to control; type: functional, cell-based; parameters: scale not given: the % may be the effect or the level left; conditions: Cerebral cortex neuron; outline: as §2
# [11] = biological target: P2Y purinoceptor 12 (Rattus norvegicus) (UniProt Q9EPX4); assay: Agonist activity at P2Y12R in rat PC12 cells assessed as decrease in FeSO4-induced ROS formation at 0.04 to 100 uM after 1 hr by DCFH-DA staining-based fluorometric analysis in presence of P2Y12R antagonist 2-MeS-AMP; type: cell-based; conditions: PC-12
# Outline: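 PC12 cells seeded 24 h in DMEM, pretreated with 50 μM 2-MeS-AMP for 20 min, then loaded with DCFH-DA (stock 2 mg/mL in ethanol, diluted 100-fold in PBS) for 20 min and washed. Test agent added at 0.04−100 μM final. Oxidation started with FeSO4 at 0.16 μM final. Incubated 1 h at 37 °C, fluorescence read at 485/530 nm. Inhibition of ROS compared with control lacking antagonist.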
# [12] = Antioxidant activity assessed as inhibiton of Fe2+-induced Fenton reaction-mediated hydroxyl radical formation from H2O2 relative to trolox; type: functional
# Outline: (§3)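 Fe(II)-H2O2 hydroxyl radical assay read by ESR with DMPO spin trap. Ammonium iron(II) sulfate (1 mM, stock) was added to 5−500 μM test compound, then 1 mM Tris pH 7.4. After 30 s mixing, DMPO then H2O2 were added. Final pH 7.2−7.4, 100 μL total, room temperature. Spectrum recorded 150 s after H2O2. IC50 given as mean ± SD of three experiments.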
# [13] = Antioxidant activity assessed as inhibiton of Fe2+-induced Fenton reaction-mediated hydroxyl radical formation from H2O2 relative to ATP; type: functional; outline: as §3
# PC-12 [14] = assay: Cytotoxicity against rat PC12 cells assessed as cell viability up to 200 uM after 48 hrs by MTT assay; type: cell-based; conditions: pc-12, 48 h
# Outline: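 PC12 cells were exposed to compounds at various concentrations up to 200 μM for 48 h, and viability was measured by MTT assay.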
# [15] = Rattus norvegicus, PC-12, 1 h, read-out: IC50
# P2Y purinoceptor 1 (Homo sapiens, UniProt P47900), sequence (P47900 whole entry): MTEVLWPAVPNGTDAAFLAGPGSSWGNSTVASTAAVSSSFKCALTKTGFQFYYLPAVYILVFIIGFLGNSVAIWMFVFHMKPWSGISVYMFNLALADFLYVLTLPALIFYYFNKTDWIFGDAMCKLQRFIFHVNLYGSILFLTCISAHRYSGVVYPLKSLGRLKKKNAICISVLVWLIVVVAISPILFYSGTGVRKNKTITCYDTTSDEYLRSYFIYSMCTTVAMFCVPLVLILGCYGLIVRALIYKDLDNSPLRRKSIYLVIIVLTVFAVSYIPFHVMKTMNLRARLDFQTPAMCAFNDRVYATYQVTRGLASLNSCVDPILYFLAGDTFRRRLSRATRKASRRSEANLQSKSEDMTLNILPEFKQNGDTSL
# P2Y purinoceptor 12 (Rattus norvegicus), sequence (Q9EPX4 whole entry): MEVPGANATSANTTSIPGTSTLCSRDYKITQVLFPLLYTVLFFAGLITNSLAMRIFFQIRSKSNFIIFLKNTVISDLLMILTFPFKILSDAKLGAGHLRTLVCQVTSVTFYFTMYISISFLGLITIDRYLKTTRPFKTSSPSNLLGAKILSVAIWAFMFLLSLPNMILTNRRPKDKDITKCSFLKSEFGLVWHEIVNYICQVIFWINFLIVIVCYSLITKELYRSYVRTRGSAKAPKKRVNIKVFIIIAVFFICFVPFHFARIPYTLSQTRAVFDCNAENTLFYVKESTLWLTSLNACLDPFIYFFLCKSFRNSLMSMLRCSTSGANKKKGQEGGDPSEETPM
# P2Y purinoceptor 1 (Rattus norvegicus, UniProt P49651), sequence (P49651 whole entry): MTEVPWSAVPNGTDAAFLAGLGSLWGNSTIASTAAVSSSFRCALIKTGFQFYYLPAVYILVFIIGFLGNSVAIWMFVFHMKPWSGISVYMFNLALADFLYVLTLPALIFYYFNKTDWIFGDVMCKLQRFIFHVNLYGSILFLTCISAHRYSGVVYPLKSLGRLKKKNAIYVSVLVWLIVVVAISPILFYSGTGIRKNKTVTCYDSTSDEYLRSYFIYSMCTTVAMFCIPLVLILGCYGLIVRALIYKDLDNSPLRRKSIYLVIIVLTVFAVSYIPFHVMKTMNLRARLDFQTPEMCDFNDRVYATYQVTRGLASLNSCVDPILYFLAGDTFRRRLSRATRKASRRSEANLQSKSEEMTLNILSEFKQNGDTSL
SMILES,EC50 (P2Y purinoceptor 1 [1]),IC50 (PC-12 [3]; [15]),IC50 [4],IC50 [5],EC50 (P2Y purinoceptor 11; read-out: EC50),also measured
B[P@@](=O)(OC[C@H]1O[C@@H](n2cnc3c(N)nc(Cl)nc32)[C@H](O)[C@@H]1O)OP(=O)(O)OP(=O)(O)O,0.074 µM,1 µM,23 µM,66 µM,,EC50 (P2Y purinoceptor 1 [2]): 0.0045 µM
Nc1ncnc2c1ncn2[C@@H]1O[C@H](COP(=O)(O)OP(=O)(O)OP(=O)(O)O)[C@@H](O)[C@H]1O [ADENOSINE TRIPHOSPHATE],,,60 µM,> 500 µM,,inhibition at 100 µM (PC-12 [6]): 45%; IC50 (PC-12 [3]; pc-12): Not Active
Cc1c(C)c2c(c(C)c1O)CCC(C)(C(=O)O)O2 (stereo not given) [TROLOX],,20 µM,18 µM,,,
B[P@@](=O)(OC[C@H]1O[C@@H](n2cnc3c(N)ncnc32)[C@H](O)[C@@H]1O)OP(=O)(O)OP(=O)(O)OP(=O)(O)OP(=O)(O)OC[C@H]1O[C@@H](n2cnc3c(N)ncnc32)[C@H](O)[C@@H]1O,0.2 µM,0.4 µM,> 60 µM,59 µM,,EC50 (P2Y purinoceptor 11; 1321-n1): Not Active
Nc1ncnc2c1ncn2[C@@H]1O[C@H](COP(=O)(O)OP(=O)(O)O)[C@@H](O)[C@H]1O [ADENOSINE DIPHOSPHATE],0.024 µM,21 µM,30 µM,170 µM,1.7 µM,remaining at 6 h [7]: 32%
B[P@](=O)(OC[C@H]1O[C@@H](n2cnc3c(N)ncnc32)[C@H](O)[C@@H]1O)OP(=O)(O)O,13 µM,1 µM,24 µM,41 µM,2.9 µM,
B[P@](=O)(OC[C@H]1O[C@@H](n2cnc3c(N)nc(Cl)nc32)[C@H](O)[C@@H]1O)OP(=O)(O)O,0.6 µM,0.2 µM,39 µM,120 µM,1 µM,EC50 [8]: 0.4 µM; Ratio EC50 (Homo sapiens): < 530
B[P@](=O)(OC[C@H]1O[C@@H](n2cnc3c(N)ncnc32)[C@H](O)[C@@H]1O)OP(=O)(O)OP(=O)(O)OP(=O)(O)OP(=O)(O)OC[C@H]1O[C@@H](n2cnc3c(N)ncnc32)[C@H](O)[C@@H]1O,3 µM,1.2 µM,> 60 µM,47 µM,,EC50 (P2Y purinoceptor 11; 1321-n1): Not Active
B[P@](=O)(OC[C@H]1O[C@@H](n2cnc3c(N)nc(Cl)nc32)[C@H](O)[C@@H]1O)OP(=O)(O)C(Cl)(Cl)P(=O)(O)O,0.95 µM,0.19 µM,27 µM,60 µM,0.13 µM,
[BH3-][P@@](=O)(OC[C@H]1O[C@@H](n2cnc3c(N)ncnc32)[C@H](O)[C@@H]1O)OP(=O)([O-])[O-].[Na+].[Na+].[Na+],0.3 µM,1 µM,26 µM,47 µM,,remaining at 6 h [7]: 56%; EC50 (P2Y purinoceptor 11; 1321-n1): Not Active
B[P@@](=O)(OC[C@H]1O[C@@H](n2cnc3c(N)nc(Cl)nc32)[C@H](O)[C@@H]1O)OP(=O)(O)O,0.007 µM,0.08 µM,40 µM,175 µM,3.68 µM,half-life [9]: 7 h; Activity [10]: < 60%; EC50 [8]: 0.17 µM; Activity [11]: inactive; remaining at 6 h [7]: 53%; Ratio EC50 (Homo sapiens): < 530
BP(=O)(OP(=O)(O)OP(=O)(O)OC[C@H]1O[C@@H](n2cnc3c(N)ncnc32)[C@H](O)[C@@H]1O)OP(=O)(O)OP(=O)(O)OC[C@H]1O[C@@H](n2cnc3c(N)ncnc32)[C@H](O)[C@@H]1O,1.2 µM,5 µM,61 µM,161 µM,,
B[P@@](=O)(OC[C@H]1O[C@@H](n2cnc3c(N)nc(Cl)nc32)[C@H](O)[C@@H]1O)OP(=O)(O)C(Cl)(Cl)P(=O)(O)O,0.15 µM,0.18 µM,24 µM,131 µM,1.4 µM,
Nc1ncnc2c1ncn2[C@@H]1O[C@H](COP(=O)(O)OP(=O)(O)OP(O)(O)=S)[C@@H](O)[C@H]1O,,,,,,fold change (FC) [12]: 20; fold change (FC) [13]: 100
[BH3-]P(=O)(OC[C@H]1O[C@@H](n2cnc3c(N)ncnc32)[C@H](O)[C@@H]1O)OP(=O)([O-])OP(=O)([O-])OP(=O)([O-])OP(=O)([O-])OC[C@H]1O[C@@H](n2cnc3c(N)ncnc32)[C@H](O)[C@@H]1O.[Na+].[Na+].[Na+].[Na+].[Na+] (stereo not given in full),,,,,,Activity (PC-12 [14]): Non-toxic
[BH3-]P(=O)(OC[C@H]1O[C@@H](n2cnc3c(N)nc(Cl)nc32)[C@H](O)[C@@H]1O)OP(=O)([O-])C(Cl)(Cl)P(=O)([O-])[O-].[Na+].[Na+].[Na+].[Na+] (stereo not given in full),,,,,,Activity (PC-12 [14]): Non-toxic
BP(=O)(OC[C@H]1O[C@@H](n2cnc3c(N)nc(Cl)nc32)[C@H](O)[C@@H]1O)OP(=O)(O)O (stereo not given in full),,,,,,Activity (PC-12 [14]): Non-toxic
B[P@](=O)(OC[C@H]1O[C@@H](n2cnc3c(N)nc(Cl)nc32)[C@H](O)[C@@H]1O)OP(=O)(O)OP(=O)(O)O,2.5 µM,2.6 µM,24 µM,36 µM,,
Nc1ncnc2c1ncn2[C@@H]1O[C@H](COP(=O)(O)OP(=O)(O)OP(=O)(O)OP(=O)(O)OP(=O)(O)OC[C@H]2O[C@@H](n3cnc4c(N)ncnc43)[C@H](O)[C@@H]2O)[C@@H](O)[C@H]1O,0.76 µM,29 µM,> 60 µM,75 µM,,
O=C(O)CN(CCN(CC(=O)O)CC(=O)O)CC(=O)O [EDETIC ACID],,,,54 µM,,
CSc1nc(N)c2ncn([C@@H]3O[C@H](COP(=O)(O)OP(=O)(O)O)[C@H](O)[C@H]3OC(=O)c3ccccc3)c2n1,,,,,1.5 µM,

# Reference: ChEMBL document CHEMBL2384903, “Highly efficient biocompatible neuroprotectants with dual activity as antioxidants and P2Y receptor agonists” (J Med Chem, 2013)
